Measurements collected from several papers.
Organism: Trypanosoma brucei
Read-out: parasite growth

Compound	assay	system	setting	EC50 [nM]
O=c1c(O[C@@H]2O[C@H](CO)[C@@H](O)[C@H](O)[C@H]2O)c(-c2ccc(O)c(O)c2)oc2cc(O)cc(O)c12	resazurin	–	48 h	> 20000
COc1cc(C)c(C#N)c(SCC(=O)c2ccccc2)n1	resazurin	RHODESIENSE	–	32800
CC(=O)O[C@H]1C(=O)[C@@]2(C)[C@H]([C@H](OC(=O)c3ccccc3)[C@]3(O)C[C@H](OC(=O)[C@H](O)[C@@H](NC(=O)c4ccccc4)c4ccccc4)C(C)=C1C3(C)C)[C@]1(OC(C)=O)CO[C@@H]1C[C@@H]2O	–	–	–	7.6
O=C(N/N=C/c1ccc([N+](=O)[O-])o1)c1cn(Cc2ccccc2)c2ccc(Oc3ccccc3)cc2c1=O	resazurin	–	72 h	320
Cc1cc(C)c(C#N)c(SCC(=O)c2ccccc2C)n1	resazurin	–	–	25800
N=C(N)c1ccc(OCCCCCOc2ccc(C(=N)N)cc2)cc1	SYBR Green	GAMBIENSE	–	9
COc1ccc2c(c1)c(=O)c(C(=O)NN)cn2Cc1ccc(C)cc1	resazurin	–	72 h	> 4000
CCCCCC(=O)NC(Cc1ccc(NC(=O)OC(C)(C)C)cc1)C(=O)NC(Cc1ccc(NC(=O)OC(C)(C)C)cc1)C(=O)NC(CC(C)C)C(=O)C1(C)CO1 (stereo not shown)	SYBR Green	–	72 h	465
Cc1ccc(Cn2cc(C(=O)N/N=C/c3ccc([N+](=O)[O-])s3)c(=O)c3cc(Br)ccc32)cc1	resazurin	–	72 h	140
COc1cccc(C(=O)C[S+]([O-])c2nc(C)cc(C)c2C#N)c1 (stereo not shown)	resazurin	–	–	25400
